Results as given in ChEMBL document CHEMBL2385009, “Guaiane-type sesquiterpenes from Curcuma phaeocaulis and their inhibitory effects on nitric oxide production” (J Nat Prod, 2013).

Legend:
RAW264.7 [1] = assay: Antiinflammatory activity in mouse RAW264.7 cells assessed as inhibition of LPS-induced nitric oxide production after 24 hrs by Griess assay; type: functional, cell-based; conditions: RAW264.7, 24 h
Procedure, shortened: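 RAW 264.7 cells seeded at 1 × 10^5 cells/well, stimulated with LPS 1 μg/mL with or without test compound, 37 °C for 24 h. Nitrite in cell-free supernatant, taken as the NO indicator, measured by Griess reaction: supernatant mixed 1:1 with equal parts 1% sulfanilamide in 5% phosphoric acid and 0.1% N-(1-naphthyl)ethylenediamine, absorbance at 540 nm. Values given as IC50.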

RAW264.7 [2] = assay: Cytotoxicity against mouse RAW264.7 cells at IC50 by MTT assay; type: cell-based

IC50 (RAW264.7 [1]) [µM]	Compound	Activity (RAW264.7 [2])
11.4	CC(C)C1=C[C@@H]2[C@@H](CC[C@@H]2C)[C@@](C)(O)CC1	Non-toxic
1.3	CC1=C2C[C@@H]3[C@@](C)(O)CC[C@]3(O)[C@](C)(O)C=C2OC1=O [ZEDOALACTONE B]	Non-toxic
3	CC1=C2C[C@@H]3[C@@](C)(O)CC[C@@]3(O)[C@](C)(O)C=C2OC1=O	Non-toxic
12.1	COc1ccc2c(c1)c(CC(=O)O)c(C)n2C(=O)c1ccc(Cl)cc1 [INDOMETHACIN]	–
19.6	CC1=CC(=O)CC[C@@H]2[C@@](C)(O)CC[C@@]12O	Non-toxic
2.9	CC1=C2C[C@H]3[C@H](CC[C@]3(C)O)[C@](C)(O)C=C2OC1=O	Non-toxic
57.9	CC1=C2C[C@@H]3[C@H](CC[C@@]3(C)O)[C@@](C)(O)C[C@@H]2OC1=O	Non-toxic
4.2	CC1=C[C@]2(O)O[C@@]3(CC2=C(C)C)[C@@H](C)CC[C@@H]13 [CURCUMENOL]	Non-toxic
54.2	CC(=O)CCc1ccc(C(C)(C)O)c(=O)cc1C [CURCUMADIONOL]	Non-toxic
30.1	CC1=C2C[C@]3(O)[C@H](C)CC[C@H]3[C@@](C)(O)C=C2OC1=O	Non-toxic
12.9	CC(C)=C1C[C@H]2[C@@H](CC[C@]2(C)O)C(CO)=CC1=O	Non-toxic
52.2	CC1=C[C@@]2(O)O[C@@]3(CC2=C(C)C)[C@H](C)CC[C@@H]13	Non-toxic
1.6	CC1=C2C[C@H]3[C@H](CC[C@]3(C)O)[C@@](C)(O)C[C@H]2OC1=O [ZEDOALACTONE A]	Non-toxic
87.1	CC1=C2C[C@@H]3[C@@](C)(O)CC[C@]34O[C@]4(C)[C@H](O)[C@]2(O)OC1=O [ZEDOAROLIDE A]	Non-toxic
1.6	CC1=C2C[C@@H]3[C@@](C)(O)CC[C@]3(O)[C@@](C)(O)C=C2OC1=O [ZEDOALACTONE D]	Non-toxic
5.9	Cc1cc(=O)c(C(C)(C)O)cc2c1CC[C@]2(C)O	Non-toxic
54.2	CC(C)=C1C[C@H]2[C@@H](CC[C@]2(C)O)[C@](C)(O)CC1=O [ZEDOARONDIOL]	Non-toxic
13.7	CC1=CC(=O)C(=C(C)C)C[C@H]2[C@H]1CC[C@]2(C)O [PROCURCUMENOL]	Non-toxic
10.3	CC(C)=C1C[C@H]2[C@@H](CC[C@]2(C)O)[C@@](C)(O)CC1=O	Non-toxic
1.9	CC1=C2C[C@@H]3[C@H](CC[C@@]3(C)O)[C@](C)(O)C[C@H]2OC1=O	Non-toxic
4.6	CC1=C2C[C@H]3[C@H](CC[C@]3(C)O)[C@@](C)(O)C[C@]2(O)OC1=O [ZEDOAROLIDE B]	Non-toxic
57.4	CC1=CC(=O)[C@@]2(C[C@]3(O)[C@@H](C)CC[C@@H]13)OC2(C)C [OXYCURCUMENOL EPOXIDE]	Non-toxic
43.8	C[C@]12CCC(=O)C=C1CC[C@@H]1[C@@H]2[C@@H](O)C[C@@]2(C)[C@H]1CC[C@]2(O)C(=O)CO [HYDROCORTISONE]	–
16.7	CC(C)=C1C[C@H]2[C@H](CC[C@]2(C)O)[C@](C)(O)CC1=O [(1S,4S,5S,10R)-ZEDOARONDIOL]	Non-toxic
1.5	CC1=C2C[C@H]3[C@@](C)(O)CC[C@@]34O[C@@]2(C[C@@]4(C)O)OC1=O	Non-toxic
61.8	CC1=C2C[C@H]3[C@H](CC[C@]3(C)O)[C@@](C)(O)C[C@@H]2OC1=O [ZEDOALACTONE C]	Non-toxic
9.8	C=C1C[C@]2(O)O[C@@]3(CC2=C(C)C)[C@@H](C)CC[C@@H]13 [ISOCURCUMENOL]	Non-toxic
11.7	CC1=CC(=O)C(=C(C)C)C[C@@]2(O)[C@H]1CC[C@]2(C)O [PROCURCUMADIOL]	Non-toxic
1.4	CC(C)=C1C[C@H]2[C@H](CC[C@]2(C)O)[C@@](C)(O)CC1=O [ISOZEDOARONDIOL]	Non-toxic
4.3	CC(C)C1=C[C@H]2[C@@H](CC[C@]2(C)O)[C@](C)(O)CC1 [ALISMOXIDE]	Non-toxic
